Measurements taken from ChEMBL document CHEMBL4477204, “Tetrahydroisoquinoline-Derived Urea and 2,5-Diketopiperazine Derivatives as Selective Antagonists of the Transient Receptor Potential Melastatin 8 (TRPM8) Channel Receptor and Antiprostate Cancer Agents” (J Med Chem, 2016).
Activity calls are given as the source filed them. No cut-off for these calls is given here.

Columns and labels:
[1] = target: Transient receptor potential cation channel subfamily M member 8 (Rattus norvegicus, UniProt Q8R455); test: Agonist activity at recombinant rat TRPM8 expressed in HEK293 cells assessed as increase in intracellular calcium accumulation by Fluo-4-AM probe-based spectrofluorimetric assay; assay type: cell-based; conditions: hek293
How it was run: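 HEK-293 cells stably expressing rat TRPM8 were loaded with Fluo-4-AM (4 µM, 0.02% Pluronic F-127) for 1 h at 25 °C in serum-free EMEM. They were then washed and suspended in Tyrode's buffer pH 7.4 in a stirred cuvette. [Ca2+]i fluorescence (ex 488/em 516 nm) was read before and after compound addition. Wild-type HEK-293 response was subtracted. Efficacy is expressed versus 4 µM ionomycin; EC50 comes from a sigmoidal fit.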

[2] = tested on: LNCaP; test: Induction of apoptosis in human LNCAP cells assessed as increase in caspase3/7 activity at 10 uM after 72 hrs by caspase-glo 3/7 chemiluminescence assay relative to control; assay type: functional
How it was run: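 LNCaP cells were cultured 72 h with 10 µM compound or vehicle, then washed with PBS. Caspase-Glo 3/7 reagent was added to 1×10^4 cells/assay, incubated 1 h at room temperature in the dark, and luminescence was read. Vehicle blank was subtracted; runs were in triplicate. Camptothecin 0.1 µg/mL plus anti-Fas 0.2 µg/mL for 24 h served as the apoptosis reference.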

[3] = target: Transient receptor potential cation channel subfamily A member 1 (Rattus norvegicus, UniProt Q6RI86); test: Antagonist activity at recombinant rat TRPA1 expressed in HEK293 cells assessed as inhibition of AITC-induced intracellular calcium accumulation preincubated for 5 mins followed by AITC addition by Fluo-4-AM probe-based spectrofluorimetric assay; assay type: cell-based
How it was run: (§1)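 HEK-293 cells stably expressing the listed TRP channel (human TRPV1; rat TRPM8, TRPA1, TRPV2, TRPV3 or TRPV4) were Fluo-4-AM loaded (4 µM, 1 h, 25 °C) and suspended in Tyrode's buffer pH 7.4. Compound was added 5 min before agonist: icilin 0.25 µM (TRPM8), capsaicin 0.1 µM (TRPV1), AITC 100 µM (TRPA1), LPC 3 µM (TRPV2), thymol 100 µM (TRPV3), 4α-PDD 1 µM (TRPV4). Agonist alone was taken as 100%. IC50 from sigmoidal fit, at least triplicate.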

[4] = target: T1, Transient receptor potential cation channel subfamily V member 1 (Homo sapiens, UniProt Q8NER1); test: Antagonist activity at recombinant human TRPV1 expressed in HEK293 cells assessed as inhibition of capsaicin-induced intracellular calcium accumulation preincubated for 5 mins followed by capsaicin addition by Fluo-4-AM probe-based spectrofluorimetric assay; assay type: cell-based; how it was run: as §1
[5] = target: T1, Transient receptor potential cation channel subfamily V member 1; test: Antagonist activity at recombinant human TRPV1 expressed in HEK293 cells assessed as inhibition of capsaicin-induced intracellular calcium accumulation up to 10 uM […] preincubated for 5 mins followed by capsaicin addition by Fluo-4-AM probe-based spectrofluorimetric assay; assay type: cell-based; how it was run: as §1
[6] = in vitro; conditions: C57BL/6, mouse, liver microsomes
[7] = tested on: LNCaP; test: Cytotoxicity against human LNCAP cells assessed as reduction in cell viability by measuring fluorescence gated cells at 10 uM after 72 hrs by CBNF assay (reference value: 83.3%); assay type: functional
[8] = tested on: CWR22R; test: Cytotoxicity against human 22Rv1 cells assessed as reduction in cell viability by measuring fluorescence gated cells at 10 uM after 72 hrs by CBNF assay (reference value: 81.3%); assay type: functional
[9] = Cytotoxicity against human PNT1A cells assessed as reduction in cell viability by measuring fluorescence gated cells at 10 uM after 72 hrs by CBNF assay (reference value: 94.1%); assay type: cell-based; conditions: read-out: Activity

Chain of Transient receptor potential cation channel subfamily M member 8 (Q8R455 whole entry): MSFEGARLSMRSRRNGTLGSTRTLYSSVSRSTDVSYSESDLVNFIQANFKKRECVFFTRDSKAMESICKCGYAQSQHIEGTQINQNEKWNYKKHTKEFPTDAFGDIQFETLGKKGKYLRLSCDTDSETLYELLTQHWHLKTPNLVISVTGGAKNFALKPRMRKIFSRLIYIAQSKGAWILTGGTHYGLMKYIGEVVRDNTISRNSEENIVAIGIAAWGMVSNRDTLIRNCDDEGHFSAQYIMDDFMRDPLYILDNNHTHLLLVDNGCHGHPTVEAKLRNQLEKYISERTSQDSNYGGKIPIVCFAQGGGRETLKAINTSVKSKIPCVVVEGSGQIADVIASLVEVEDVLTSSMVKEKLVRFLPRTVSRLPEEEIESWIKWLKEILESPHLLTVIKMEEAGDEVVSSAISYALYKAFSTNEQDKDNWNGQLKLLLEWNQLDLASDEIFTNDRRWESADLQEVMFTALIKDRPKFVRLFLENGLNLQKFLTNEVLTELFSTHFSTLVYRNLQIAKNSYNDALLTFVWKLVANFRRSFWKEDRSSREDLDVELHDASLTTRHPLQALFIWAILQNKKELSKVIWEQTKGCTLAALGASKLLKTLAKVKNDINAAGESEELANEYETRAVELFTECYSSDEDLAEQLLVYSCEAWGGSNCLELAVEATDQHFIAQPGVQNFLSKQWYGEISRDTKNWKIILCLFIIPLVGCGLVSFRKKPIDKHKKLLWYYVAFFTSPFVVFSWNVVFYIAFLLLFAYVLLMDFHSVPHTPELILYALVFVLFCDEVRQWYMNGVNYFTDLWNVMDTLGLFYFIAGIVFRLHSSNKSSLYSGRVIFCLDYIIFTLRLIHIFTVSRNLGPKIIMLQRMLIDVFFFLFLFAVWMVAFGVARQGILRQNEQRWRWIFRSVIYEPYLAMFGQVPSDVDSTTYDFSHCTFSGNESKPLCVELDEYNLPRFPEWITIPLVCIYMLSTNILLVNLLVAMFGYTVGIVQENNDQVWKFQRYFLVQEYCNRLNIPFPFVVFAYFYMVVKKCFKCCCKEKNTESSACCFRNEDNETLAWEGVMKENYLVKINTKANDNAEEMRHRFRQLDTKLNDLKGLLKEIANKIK
Chain of Transient receptor potential cation channel subfamily A member 1 (Q6RI86 whole entry): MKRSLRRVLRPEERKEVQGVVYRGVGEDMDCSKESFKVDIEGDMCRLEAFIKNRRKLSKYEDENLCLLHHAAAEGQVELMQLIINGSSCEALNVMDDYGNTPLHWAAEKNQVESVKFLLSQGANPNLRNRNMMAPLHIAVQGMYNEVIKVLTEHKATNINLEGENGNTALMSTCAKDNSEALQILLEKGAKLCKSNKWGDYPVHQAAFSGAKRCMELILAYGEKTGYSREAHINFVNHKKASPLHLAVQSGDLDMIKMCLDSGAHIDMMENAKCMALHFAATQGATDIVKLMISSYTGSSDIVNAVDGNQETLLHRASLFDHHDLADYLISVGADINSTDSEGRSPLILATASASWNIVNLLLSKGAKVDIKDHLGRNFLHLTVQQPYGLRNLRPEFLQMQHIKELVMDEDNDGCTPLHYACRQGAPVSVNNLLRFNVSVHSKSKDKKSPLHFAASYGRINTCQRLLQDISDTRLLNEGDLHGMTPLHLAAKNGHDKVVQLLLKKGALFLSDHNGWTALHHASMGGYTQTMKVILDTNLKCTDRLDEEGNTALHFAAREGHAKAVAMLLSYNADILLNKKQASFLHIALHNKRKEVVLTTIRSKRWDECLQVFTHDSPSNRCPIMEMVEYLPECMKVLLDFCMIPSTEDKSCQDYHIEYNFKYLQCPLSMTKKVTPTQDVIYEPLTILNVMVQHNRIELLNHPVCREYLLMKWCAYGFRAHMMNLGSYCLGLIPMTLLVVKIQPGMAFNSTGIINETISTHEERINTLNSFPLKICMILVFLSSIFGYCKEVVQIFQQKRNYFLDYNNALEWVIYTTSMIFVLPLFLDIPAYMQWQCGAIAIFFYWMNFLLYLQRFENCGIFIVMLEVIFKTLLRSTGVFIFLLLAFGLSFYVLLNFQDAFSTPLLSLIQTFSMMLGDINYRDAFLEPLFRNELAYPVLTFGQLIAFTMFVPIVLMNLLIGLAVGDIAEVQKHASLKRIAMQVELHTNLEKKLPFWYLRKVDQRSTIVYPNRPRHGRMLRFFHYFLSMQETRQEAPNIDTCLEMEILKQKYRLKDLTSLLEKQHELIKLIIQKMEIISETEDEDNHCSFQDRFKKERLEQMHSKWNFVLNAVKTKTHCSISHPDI
T1 sequence (Q8NER1 whole entry): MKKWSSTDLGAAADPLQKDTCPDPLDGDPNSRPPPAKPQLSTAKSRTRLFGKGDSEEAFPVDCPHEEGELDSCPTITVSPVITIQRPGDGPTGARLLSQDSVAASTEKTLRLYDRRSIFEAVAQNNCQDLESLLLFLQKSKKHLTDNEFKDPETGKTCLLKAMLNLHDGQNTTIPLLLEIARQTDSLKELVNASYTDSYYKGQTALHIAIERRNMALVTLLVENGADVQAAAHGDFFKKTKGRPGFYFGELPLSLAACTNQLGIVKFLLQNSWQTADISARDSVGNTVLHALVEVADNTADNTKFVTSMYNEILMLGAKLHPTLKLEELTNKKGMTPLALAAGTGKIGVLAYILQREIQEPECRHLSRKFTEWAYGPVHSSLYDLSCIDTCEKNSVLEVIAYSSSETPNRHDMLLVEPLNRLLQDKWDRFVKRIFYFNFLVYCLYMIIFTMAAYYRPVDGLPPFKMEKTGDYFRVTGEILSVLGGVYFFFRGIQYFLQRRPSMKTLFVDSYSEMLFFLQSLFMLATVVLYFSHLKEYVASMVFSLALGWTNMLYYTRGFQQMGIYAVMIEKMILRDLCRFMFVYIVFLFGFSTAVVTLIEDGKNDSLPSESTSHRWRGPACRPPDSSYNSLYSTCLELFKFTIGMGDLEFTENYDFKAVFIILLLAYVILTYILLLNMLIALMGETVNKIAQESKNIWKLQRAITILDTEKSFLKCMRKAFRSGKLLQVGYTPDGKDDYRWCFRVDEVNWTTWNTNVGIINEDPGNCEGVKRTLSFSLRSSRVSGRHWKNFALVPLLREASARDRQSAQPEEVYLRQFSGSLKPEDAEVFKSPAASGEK

| Structure (SMILES) | EC50 [1] | Activity [2] [%] | IC50 [3] [µM] | IC50 [4] [µM] | inhibition [5] | CLint scaled at 1 h, 3 µM [6] [mL/min/kg] | Activity [7] [%] | Activity [8] [%] | viability at 72 h, 10 µM [9] [%] |
| --- | --- | --- | --- | --- | --- | --- | --- | --- | --- |
| COc1cc2c(cc1OC)[C@H](c1ccccc1)N(C(=O)N1CCc3cc(OC)c(OC)cc3[C@@H]1c1ccccc1)CC2 (racemic) | Not Active | 220 | 10 | 53 | inactive | – | – | – | – |
| COc1cc(/C=C2\NC(=O)[C@@H]3Cc4c(OC)c(C)c(OC)c(OC)c4[C@@H](c4ccccc4)N3C2=O)c(OC)c(C)c1OC | Not Active | 200 | 14.2 | 68.9 | inactive | 15.6 | – | – | – |
| COc1cc2c(cc1OC)[C@H](c1ccc(F)cc1)N(C(=O)N1CCc3cc(OC)c(OC)cc3[C@@H]1c1ccc(F)cc1)CC2 (racemic) | Not Active | 198 | 16.4 | 68.5 | inactive | 75.2 | 54.4 | 82.2 | 92.7 |
| COc1cc2c(cc1OC)[C@H](c1ccc(Cl)cc1)N(C(=O)N1CCc3cc(OC)c(OC)cc3[C@@H]1c1ccc(Cl)cc1)CC2 (racemic) | Not Active | 190 | 23.9 | 49.7 | inactive | – | – | – | – |
